Molecules are shown by their SMILES. Activity calls are given as the source filed them. The calls are words filed in the database; no cut-off is given here.

The source of these data is ChEMBL document CHEMBL4602720, “Degradation versus Inhibition: Development of Proteolysis-Targeting Chimeras for Overcoming Statin-Induced Compensatory Upregulation of 3-Hydroxy-3-methylglutaryl Coenzyme A Reductase” (J Med Chem, 2020).

Test [1] deals with T1, Protein cereblon/3-hydroxy-3-methylglutaryl-coenzyme A reductase (Cricetulus griseus) (UniProt P00347+G3H338). Put plainly: Protac activity at CRBN/HMGCR in Insig-1/Insig-2 deficient Chinese hamster SRD15 cells assessed as HMGCR level at 0.03 uM after 16 hrs by immunoblotting analysis (reference value: 1). In short, it runs like this:
(§1)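 Dose-response in SRD15 cells in Medium A with 5% FBS, 16 h treatment, DMSO final 0.1% or lower. RIPA lysates immunoblotted for HMGCR. HMGCR densitometry normalized to actin, with the DMSO group set to 1. Three repeats. DC50 is taken from a dose-response fit of the semi-quantitative blots, mean of 3 independent experiments.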
(In general: Immunoblotting shows a protein as a band on a membrane.)

The target of test [2] is T1, Protein cereblon/3-hydroxy-3-methylglutaryl-coenzyme A reductase (Cricetulus griseus). The test can be described thus: Protac activity at CRBN/HMGCR in Insig-1/Insig-2 deficient Chinese hamster SRD15 cells assessed as HMGCR level at 0.3 uM after 16 hrs by immunoblotting analysis (reference value: 1). In short, it runs like this: as §1
Target sequence in this assay (G3H338 1-445 partner): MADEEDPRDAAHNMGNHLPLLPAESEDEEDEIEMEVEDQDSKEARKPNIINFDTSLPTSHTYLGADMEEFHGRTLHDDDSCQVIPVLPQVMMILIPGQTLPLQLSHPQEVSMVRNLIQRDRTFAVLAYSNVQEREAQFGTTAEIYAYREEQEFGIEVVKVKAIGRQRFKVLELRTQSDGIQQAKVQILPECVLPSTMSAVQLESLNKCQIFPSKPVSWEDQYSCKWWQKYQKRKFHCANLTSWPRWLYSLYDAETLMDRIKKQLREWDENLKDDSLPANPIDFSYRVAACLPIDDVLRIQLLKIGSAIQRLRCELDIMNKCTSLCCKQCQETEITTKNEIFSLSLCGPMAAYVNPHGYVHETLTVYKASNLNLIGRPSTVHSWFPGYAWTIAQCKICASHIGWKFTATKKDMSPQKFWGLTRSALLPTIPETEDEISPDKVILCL
Target sequence in this assay (P00347 whole entry): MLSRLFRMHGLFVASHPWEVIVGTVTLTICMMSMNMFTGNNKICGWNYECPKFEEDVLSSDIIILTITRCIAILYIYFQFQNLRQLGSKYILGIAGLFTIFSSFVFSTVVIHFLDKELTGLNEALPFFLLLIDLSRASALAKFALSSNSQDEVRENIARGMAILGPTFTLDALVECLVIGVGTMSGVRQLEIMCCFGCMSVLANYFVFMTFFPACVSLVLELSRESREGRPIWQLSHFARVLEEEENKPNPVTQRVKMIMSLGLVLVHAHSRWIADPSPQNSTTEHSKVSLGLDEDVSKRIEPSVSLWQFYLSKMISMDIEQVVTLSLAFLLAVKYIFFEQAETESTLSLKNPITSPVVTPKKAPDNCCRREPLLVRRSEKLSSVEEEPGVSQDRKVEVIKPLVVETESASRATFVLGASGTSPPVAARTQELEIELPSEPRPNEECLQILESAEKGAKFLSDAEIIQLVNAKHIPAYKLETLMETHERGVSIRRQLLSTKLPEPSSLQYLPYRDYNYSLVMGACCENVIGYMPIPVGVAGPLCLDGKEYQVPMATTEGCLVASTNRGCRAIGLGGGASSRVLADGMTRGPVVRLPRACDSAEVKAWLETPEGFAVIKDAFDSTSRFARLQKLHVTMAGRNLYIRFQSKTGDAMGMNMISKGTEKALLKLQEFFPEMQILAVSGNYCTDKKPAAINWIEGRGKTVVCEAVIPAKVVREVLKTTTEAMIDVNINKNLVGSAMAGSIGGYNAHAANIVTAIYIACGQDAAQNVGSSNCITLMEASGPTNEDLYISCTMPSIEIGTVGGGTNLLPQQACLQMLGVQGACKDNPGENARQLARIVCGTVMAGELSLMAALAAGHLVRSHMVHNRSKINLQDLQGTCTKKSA
The target is the same in test [3]. Put plainly: Protac activity at CRBN/HMGCR in Insig-1/Insig-2 deficient Chinese hamster SRD15 cells assessed as HMGCR level at 1 uM after 16 hrs by immunoblotting analysis (reference value: 1). A digest of the protocol:
as §1
Target sequence in this assay (G3H338 1-445 partner): as the sequence (G3H338 1-445 partner) above
Target sequence in this assay (P00347 whole entry): as the sequence (P00347 whole entry) above

For test [4] the target is unchanged. Put plainly: Protac activity at CRBN/HMGCR in 5'-CCAGAAACUGAAGAUGAAA-3' siRNA transfected in Insig-1/Insig-2 deficient Chinese hamster SRD15 cells assessed as induction of HMGCR degradation at 1 uM after 16 hrs by immunoblotting analysis. A digest of the protocol: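 SRD15 cells (Insig-1/Insig-2-deficient CHO-7) in Medium A with 5% FBS at 37 °C, 5% CO2; transfected with negative-control or Crbn-targeting siRNA duplexes for 48 h, then given 1 μM degrader for 16 h. HMGCR by SDS-PAGE immunoblot of RIPA lysates. Knockdown efficiency checked by qRT-PCR against hamster GAPDH, comparative CT method. n = 3 independent experiments.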

In test [5] the target is Protein cereblon/3-hydroxy-3-methylglutaryl-coenzyme A reductase (Homo sapiens) (UniProt P04035+Q96SW2). The test can be described thus: Protac activity at human Flag-tagged CRBN/T7-tagged HMGCR expressed in Chinese hamster SRD15 cells transfected with HA-tagged ubiquitin assessed as increase in HMGCR immunoprecipitation 1 uM incubated for 16 hrs followed by pomalidomide addition addition and measured after 5 hrs in presence of MG132 by Western blot analysis. Format: cell-based.
Chain of Protein cereblon/3-hydroxy-3-methylglutaryl-coenzyme A reductase (Homo sapiens) (Q96SW2 whole entry, looked up, one chain of several): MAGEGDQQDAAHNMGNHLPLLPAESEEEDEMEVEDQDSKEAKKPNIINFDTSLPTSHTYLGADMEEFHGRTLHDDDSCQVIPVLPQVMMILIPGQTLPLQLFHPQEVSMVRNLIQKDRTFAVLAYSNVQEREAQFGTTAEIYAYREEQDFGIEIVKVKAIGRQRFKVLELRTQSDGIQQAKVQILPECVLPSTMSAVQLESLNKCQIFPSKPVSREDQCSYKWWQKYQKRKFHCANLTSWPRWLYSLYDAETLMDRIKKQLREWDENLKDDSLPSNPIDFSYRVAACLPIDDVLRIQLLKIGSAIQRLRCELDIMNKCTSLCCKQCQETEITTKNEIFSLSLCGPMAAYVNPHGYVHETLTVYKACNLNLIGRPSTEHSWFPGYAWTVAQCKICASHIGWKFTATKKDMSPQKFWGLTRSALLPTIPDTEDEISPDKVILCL

For test [6], the target named is T2, 3-hydroxy-3-methylglutaryl-coenzyme A reductase (Homo sapiens) (UniProt P04035).
T2 sequence (whole entry): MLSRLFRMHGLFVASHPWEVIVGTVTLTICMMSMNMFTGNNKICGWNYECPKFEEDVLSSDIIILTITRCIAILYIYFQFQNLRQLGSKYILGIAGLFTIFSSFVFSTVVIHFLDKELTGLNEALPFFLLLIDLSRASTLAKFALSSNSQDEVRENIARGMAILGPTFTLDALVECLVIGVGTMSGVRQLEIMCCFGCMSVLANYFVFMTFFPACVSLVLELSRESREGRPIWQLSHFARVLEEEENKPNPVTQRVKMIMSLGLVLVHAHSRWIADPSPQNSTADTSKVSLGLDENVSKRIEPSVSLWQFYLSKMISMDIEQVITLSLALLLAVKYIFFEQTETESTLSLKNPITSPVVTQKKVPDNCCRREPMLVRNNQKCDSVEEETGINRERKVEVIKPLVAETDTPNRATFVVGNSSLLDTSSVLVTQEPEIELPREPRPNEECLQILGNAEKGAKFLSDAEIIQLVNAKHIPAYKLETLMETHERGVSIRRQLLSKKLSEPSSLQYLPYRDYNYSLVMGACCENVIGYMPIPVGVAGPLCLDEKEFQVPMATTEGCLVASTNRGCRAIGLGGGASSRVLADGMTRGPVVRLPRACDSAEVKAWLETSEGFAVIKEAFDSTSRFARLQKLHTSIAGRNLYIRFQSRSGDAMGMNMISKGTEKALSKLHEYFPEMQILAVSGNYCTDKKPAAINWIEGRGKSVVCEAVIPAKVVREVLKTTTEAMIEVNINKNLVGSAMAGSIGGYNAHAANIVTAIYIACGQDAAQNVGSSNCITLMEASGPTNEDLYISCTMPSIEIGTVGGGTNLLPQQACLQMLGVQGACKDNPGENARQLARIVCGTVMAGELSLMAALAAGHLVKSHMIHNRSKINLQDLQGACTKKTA
Put plainly: Inhibition of GFP-labelled HMGCR (unknown origin) expressed in lentivirus Chinese hamster SRD15 cells assessed as reduction in cholesterol biosynthesis at 1 uM after 16 hrs by Hoechst staining based laser-scanning microscopic method. Type of test: cell-based.

The target of test [7] is T3, Sterol regulatory element-binding protein 2 (Mus musculus) (UniProt Q3U1N2).
T3 sequence (whole entry): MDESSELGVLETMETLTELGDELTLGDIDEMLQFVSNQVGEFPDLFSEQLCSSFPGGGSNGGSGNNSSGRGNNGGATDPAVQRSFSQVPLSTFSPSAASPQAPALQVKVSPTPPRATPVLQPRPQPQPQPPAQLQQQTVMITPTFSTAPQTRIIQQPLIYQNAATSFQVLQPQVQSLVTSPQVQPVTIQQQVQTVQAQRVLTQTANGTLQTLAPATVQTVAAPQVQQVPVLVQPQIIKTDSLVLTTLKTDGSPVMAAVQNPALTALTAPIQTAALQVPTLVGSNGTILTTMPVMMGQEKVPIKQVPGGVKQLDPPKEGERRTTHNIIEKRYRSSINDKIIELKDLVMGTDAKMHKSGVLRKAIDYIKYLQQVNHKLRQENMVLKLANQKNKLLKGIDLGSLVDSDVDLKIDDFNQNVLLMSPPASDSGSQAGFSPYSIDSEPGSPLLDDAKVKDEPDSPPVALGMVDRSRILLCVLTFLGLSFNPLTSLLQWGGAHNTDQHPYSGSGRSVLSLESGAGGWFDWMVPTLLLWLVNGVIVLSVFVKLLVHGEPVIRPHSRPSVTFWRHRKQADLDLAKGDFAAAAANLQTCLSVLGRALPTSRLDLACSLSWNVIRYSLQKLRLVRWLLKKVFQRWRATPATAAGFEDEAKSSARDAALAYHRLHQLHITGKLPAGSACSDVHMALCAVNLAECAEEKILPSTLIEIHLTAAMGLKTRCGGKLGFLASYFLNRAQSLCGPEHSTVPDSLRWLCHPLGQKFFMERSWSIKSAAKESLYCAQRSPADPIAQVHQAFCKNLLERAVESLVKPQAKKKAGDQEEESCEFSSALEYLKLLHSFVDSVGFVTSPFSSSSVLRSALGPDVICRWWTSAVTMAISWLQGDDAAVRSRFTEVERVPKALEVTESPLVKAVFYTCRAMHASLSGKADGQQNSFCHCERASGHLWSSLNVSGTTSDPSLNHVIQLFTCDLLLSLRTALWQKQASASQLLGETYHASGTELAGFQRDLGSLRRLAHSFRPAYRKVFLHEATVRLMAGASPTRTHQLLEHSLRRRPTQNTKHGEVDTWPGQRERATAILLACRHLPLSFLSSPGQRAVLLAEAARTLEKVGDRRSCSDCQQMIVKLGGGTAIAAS
The test can be described thus: Activation of SREBP2 pathway in mouse primary hepatocytes assessed as increase in HMGCR mRNA expression at 0.3 to 1 uM afer 16 hrs by quantitative real-time PCR analysis. Format: cell-based. For orientation: In qPCR the cycle at which signal appears reflects the starting amount.

Take `CC(C)c1c(C(=O)Nc2ccccc2)c(-c2cccc(OCCCc3cn(CCOCCOCCOCCOCCNc4cccc5c4C(=O)N(C4CCC(=O)NC4=O)C5=O)nn3)c2)c(-c2ccc(F)cc2)n1CC[C@@H](O)C[C@@H](O)CC(=O)O` (some centres not stated): the fold change (FC) in test [1] was 0.6; in test [2] it was 0.4; in test [3] it was 0.3 to 0.6. Also, the outcome in test [4] and in test [5] was inactive. The inhibition entry in test [6] is “Active”. Also, the outcome in test [7] was Active.
